High-throughput results deposited in PubChem BioAssay by several laboratories.
TNAP act hiacc: TNAP activators at high phosphate acceptor level, primary screen, biochemical, luminescence, uHTS; activation factor at 20 µM; purified TNAP, CDP-star luminescence, 1 M DEA, 30 min; stronger effect = higher value; 0 = EDTA background, 1 = DMSO-only activity; 200,000 tested, under 10 active; AID 1136, 2008; Alkaline phosphatase, tissue-nonspecific isozyme (Homo sapiens), P05186;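 active = activation factor at least 2 at 20 µM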
Target sequence (P05186 whole entry, looked up): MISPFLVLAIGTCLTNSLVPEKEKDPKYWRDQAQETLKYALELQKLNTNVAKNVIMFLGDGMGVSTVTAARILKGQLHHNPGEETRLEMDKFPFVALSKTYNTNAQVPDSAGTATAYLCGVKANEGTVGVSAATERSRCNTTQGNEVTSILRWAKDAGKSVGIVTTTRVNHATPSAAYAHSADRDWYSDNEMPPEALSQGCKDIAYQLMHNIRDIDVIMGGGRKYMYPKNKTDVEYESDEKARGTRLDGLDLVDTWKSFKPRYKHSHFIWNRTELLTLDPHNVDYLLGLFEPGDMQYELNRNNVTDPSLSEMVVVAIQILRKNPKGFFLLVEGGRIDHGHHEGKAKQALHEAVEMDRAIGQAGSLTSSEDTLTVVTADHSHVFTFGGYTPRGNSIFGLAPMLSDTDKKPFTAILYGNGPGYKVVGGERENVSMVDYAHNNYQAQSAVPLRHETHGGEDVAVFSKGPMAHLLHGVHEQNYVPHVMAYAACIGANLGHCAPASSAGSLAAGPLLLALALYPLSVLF
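Control set: EDTA negative control, DMSO positive control / Assay system: human TNAP / Quantity: TNAP 1/800 final / Evaluation: TNAP activation factor scaled between EDTA and DMSO control wells / Measured by: luminescent substrate turnover signal / Compound dosing: one dose, 20 µM / Times: 30 min enzyme reaction at room temperature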
HCT116 bCat-KO: primary screen for growth suppressors in beta-catenin knockout HCT116 cells (colon tumor, human) | hit rate 1.5% among 140,000 | viability, % at 10 µM | HCT116 beta-catenin knockout viability, CellTiter-Glo, 60 h; stronger effect = lower value;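 active = viability at or under a set limit, the compound median less 4 SD, cut at about 6% in these data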
TNAP inh noacc: human TNAP enzyme inhibitors, primary screen, biochemical, luminescent, no phosphate acceptor, uHTS | purified TNAP, CDP-star luminescence, 30 min | inhibition, % at 20 µM | hit rate 0.26% among 200,000 | AID 1012, 2008;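 active = tissue-nonspecific alkaline phosphatase inhibition above about 50% at 20 µM in the single-dose screen, limit read from the data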
HCT116 PTEN-null: growth suppression of PTEN-null HCT116, primary screen, cell-based, CellTiter-Glo; HCT116 PTEN-null viability, 60 h; stronger effect = lower value; AID 827, 2007; viability, % at 10 µM; hit rate 1.2% among 140,000;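 active = viability at or below a set limit, 4 SD under the median of all tested compounds, cut at about 3.7% in these data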;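 note: PTEN knockout HCT116 line with beta catenin targeted HCT116 as companion control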
L major viab: Leishmania major promastigote growth inhibition, primary screen | inhibition, % at 10 µM | AID 1063, 2008 | Leishmania major promastigotes, resazurin fluorescence viability | hit rate 9% among 200,000; in the data active = inhibition above about 50%;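 note: promastigotes grown with compound for 44 hours at 28 °C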
TNAP inh hiacc: human TNAP enzyme inhibitors, primary screen, biochemical, luminescent, high phosphate acceptor level, uHTS | Alkaline phosphatase, tissue-nonspecific isozyme (Homo sapiens), P05186 | purified TNAP, CDP-star luminescence, 1 M DEA | inhibition, % at 20 µM | hit rate 0.03% among 200,000;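 active = over 50% inhibition of tissue-nonspecific alkaline phosphatase at 20 µM in the single-dose screen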
Numbers stand for hits; n = inactive; x = not tested or not shown. Compounds with a hit are over-represented: about 9.6% of the library has one in this group of screens.

SMILES | TNAP act hiacc | HCT116 bCat-KO | TNAP inh noacc | HCT116 PTEN-null | L major viab | TNAP inh hiacc
CCOc1ccc(NC(=S)N(CCCN2CCCC2)Cc2cccn2Cc2ccc(Cl)cc2)cc1 | n | x | n | x | 100 | n
Cc1ccc(/C=N\NC(=O)c2cc([N+](=O)[O-])cc([N+](=O)[O-])c2)o1 | n | n | n | n | 58 | n
CC(C)(C)C1CCC(OC(=O)C[N+]2(C)CCCCC2)CC1 (stereo unspecified) | n | x | n | x | 75 | n
Cc1ccc(C)c(C(=O)COC(=O)c2cc([N+](=O)[O-])ccc2NCCO)c1 | n | n | n | n | n | n
Clc1cccc(OCCN2CCN(CCOc3cccc(Cl)c3)CC2)c1 | n | n | n | n | 99 | n
O=C(CSc1nn(-c2ccccc2)c(=S)s1)Nn1cnnc1 | n | n | n | n | n | n
Cn1c(N)c(S(=O)(=O)N2CCN(Cc3ccccc3)CC2)c(=O)n(C)c1=O | n | x | n | x | n | n
CC1(C)Cc2c(sc(NC(=O)c3ccc4ncsc4c3)c2C(N)=O)C(C)(C)N1 | n | x | n | x | 77.8 | n
COc1ccc(CCn2c(SCCN3CCCCC3)nc3ccccc3c2=O)cc1OC | n | x | n | x | 99.9 | n
COc1cc(C)ccc1OCCOc1cc(C)ccc1Cl | n | n | n | n | n | n
COc1ccc(/C=N/NC(=O)C(Cc2c[nH]c3ccccc23)NC(=O)OCC(C)C)cc1[N+](=O)[O-] (stereo unspecified) | n | n | n | n | 99 | n
CCOc1ccccc1/C=C/C(=O)c1ccc(Cl)cc1 | n | n | n | n | 78 | n
CCOC(=O)C1=C(C)Nc2sc(C(=O)c3ccc(OC)cc3)c(N)c2C1c1ccc(C(=O)OC)cc1 (stereo unspecified) | n | n | n | n | 71 | n
C=CCNC(=O)/C(C#N)=C/c1cn(-c2ccccc2)nc1-c1cccs1 | n | n | n | n | n | n
CCOCCCNC(=S)N1CCC(NC(=O)C23CC4CC(CC(C4)C2)C3)CC1 | n | x | n | x | 63.2 | n
COCC(C)n1c(SCC(=O)NC(=O)Nc2ccc3c(c2)OCCO3)nc2ccccc2c1=O (stereo unspecified) | n | n | n | n | 85.3 | n
O=C(C(c1ccccc1)c1ccccc1)N1CCN(CCN2C(=O)c3cccc4cccc(c34)C2=O)CC1 | n | n | n | n | n | n
CCN1CCN(CCCN(Cc2ccco2)C(=S)Nc2ccc(Cl)cc2)CC1 | n | x | n | x | n | n
O=C(C1CCN(c2nnc(-n3cccc3)s2)CC1)N1CCN(Cc2ccc3c(c2)OCO3)CC1 | n | n | n | n | n | n
C/C(=C\c1ccccc1)C(=O)N1CCN(c2cccc(C(F)(F)F)c2)CC1 | n | n | n | n | 55 | n
O=C(NCCN1CCOCC1)Nc1ccc(Cl)cc1Cl | n | n | n | n | n | n
CC(C)C(=O)Nc1ccc(C(=O)N/N=C/c2cc(Br)cc(Br)c2O)cc1 | n | x | n | x | 89 | n
CCN(CC)c1ccc(NC(=O)C(C)C)cc1 | n | n | n | n | n | n
COc1ccc([N+](=O)[O-])cc1/C=N/NC(=O)CNC(=O)C(c1ccccc1)c1ccccc1 | n | n | n | n | n | n
N#Cc1cccc(C(c2nnnn2C2CCCC2)N2CCC(Cc3ccccc3)CC2)c1 (stereo unspecified) | n | n | n | n | 65 | n
SMILES | TNAP act hiacc | HCT116 bCat-KO | TNAP inh noacc | HCT116 PTEN-null | L major viab | TNAP inh hiacc
O=c1[nH]c(SCc2ccc(Cl)cc2)nc2ccccc12 | n | x | n | x | n | n
Nc1nnc(SCC(=O)c2ccc([N+](=O)[O-])cc2)s1 | n | x | n | x | 84.0 | n
O=C(CS(=O)Cc1ccccc1Cl)Nc1ccccc1Cl (stereo unspecified) | n | x | n | x | n | n
O=[N+]([O-])c1ccccc1CNC(Cc1ccccc1)c1ccccc1 (stereo unspecified) | n | n | n | n | 90.4 | n
CCc1ccc(-c2cn(C3CCCCC3)c(=S)[nH]2)cc1 | n | x | n | x | n | n
CCOc1ccc(C(=O)O)cn1 | n | x | n | x | n | n
Cc1cc(C)c2[nH]c(=O)c(CN(Cc3cccs3)C(=S)NCc3ccco3)cc2c1 | n | n | n | n | 99 | n
CN1CCN(CCCCOc2ccccc2C=O)CC1 | n | x | n | x | 100 | n
COc1ccc2c(=O)c(Oc3ccc(C(=O)O)cc3)c(C(F)(F)F)oc2c1 | n | x | n | x | n | n
Cc1ccc(/C=C2\SC(=S)N(C3CCS(=O)(=O)C3)C2=O)o1 (stereo unspecified) | n | x | n | x | n | n
Cc1noc(C)c1S(=O)(=O)NCCN1CCN(c2ccccc2)CC1 | n | n | n | n | n | n
CC(C)N1CCC(=NNc2ccc(S(=O)(=O)N3CCOCC3)cc2[N+](=O)[O-])CC1 | n | n | n | n | 99 | n
C=CCn1c(SCC(=O)Nc2sccc2C(N)=O)nc2sc(CC)cc2c1=O | n | n | n | n | n | n
Cc1ccc(CNc2nc(-c3cccs3)nc3ccccc23)cc1 | n | n | n | n | 76 | n
CC(CCc1ccccc1)NCC(O)c1ccc(O)c(C(N)=O)c1 (stereo unspecified) | n | n | n | n | 84 | n
COc1ccc(/C=C/C(=O)Nc2cccc(F)c2)cc1S(=O)(=O)N1CCOCC1 | n | x | n | x | 50 | n
Clc1ccc(Cn2c(/C=C/c3ccco3)nc3ccccc32)cc1 | n | n | n | n | 50.1 | n
COC(=O)c1c(NC(=O)COC(=O)CNC(=O)C2CCCCC2)sc(C)c1C | n | n | n | n | n | n
CCCOC(=O)c1ccc(NC(=O)CCOc2ccccc2)cc1 | n | n | n | n | n | n
O=C(CCN1CCCCC1)Nc1ccc(Br)cc1 | n | n | n | n | n | n
Cc1ccc2c(c1)-c1c(ssc1=S)C(C)(C)N2C(=O)CSC1=NCCS1 | n | n | n | n | 87 | n
COC(=O)C(NNc1ccccc1)(NC(=O)c1cccc(F)c1)C(F)(F)F (stereo unspecified) | n | n | n | n | n | n
Cc1nnc(NC(=O)CCNC(=O)c2ccccc2Cl)s1 | n | x | n | x | n | n
Cc1cccc(C2CC3(CC(C)(C)NC(=S)N3)Oc3cc(O)ccc32)c1 (stereo unspecified) | n | x | n | x | n | n
CN(Cc1ccno1)Cc1cn(C)nc1-c1ccc(Oc2ccccc2)cc1 | n | x | n | x | n | n
CCOc1ccc(OC(=O)C(CCS(C)(=O)=O)N2C(=O)c3ccccc3C2=O)cc1 (stereo unspecified) | n | n | n | n | 72 | n
